The campaign covered roughly 360,000 compounds. About 1,100 (0.31%) were called active. For the sample, actives were picked, then their nearest neighbours and some compounds at random. A number with no mark means an inactive call.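 Rule for the calls: active = activation above the run cutoff, the mean activation of all test compounds plus 3 SD (cut at about 18% in these data); inactive = the rest.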
Each molecule was assayed against Muscarinic acetylcholine receptor M5 (Homo sapiens) (UniProt P08912) (assay: CHRM5 PAMs potentiating acetylcholine calcium signal – CHO-K1 cells, Fluo-8 calcium fluorescence, primary screen (AID 624038)). Conditions: CHO-K1 hM5, Fluo-8 calcium, ACh EC20 PAM; at 3 µM; hits give high values; 0% = ACh EC20, 100% = ACh EC100.
Muscarinic acetylcholine receptor M5 (Homo sapiens), sequence (P08912 whole entry, looked up): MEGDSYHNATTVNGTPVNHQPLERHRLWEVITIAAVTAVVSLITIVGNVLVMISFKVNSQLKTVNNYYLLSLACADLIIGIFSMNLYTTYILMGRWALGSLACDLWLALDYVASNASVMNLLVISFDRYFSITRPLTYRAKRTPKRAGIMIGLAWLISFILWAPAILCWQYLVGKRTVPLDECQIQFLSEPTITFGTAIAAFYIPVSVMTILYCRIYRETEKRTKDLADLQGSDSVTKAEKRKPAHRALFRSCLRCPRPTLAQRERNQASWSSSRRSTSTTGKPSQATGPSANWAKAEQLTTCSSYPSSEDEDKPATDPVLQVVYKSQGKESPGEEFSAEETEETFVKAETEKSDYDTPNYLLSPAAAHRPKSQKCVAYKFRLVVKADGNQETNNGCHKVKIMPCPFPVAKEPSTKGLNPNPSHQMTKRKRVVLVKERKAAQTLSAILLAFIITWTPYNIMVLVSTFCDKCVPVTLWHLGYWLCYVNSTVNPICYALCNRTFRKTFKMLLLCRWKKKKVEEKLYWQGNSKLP
Method in brief: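 System: CHO-K1 cell line with stable human muscarinic M5 receptor expression | Also added: EC20 acetylcholine as agonist stimulus | Compound: One concentration, 3 µM final (nominal) | Timing: Fluo-8 loading 80 min at 37 °C plus 30 min room temperature | Measured by: Fluo-8 calcium dye fluorescence, kinetic read | Read-out basis: % activation, ACh-normalized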

First: COc1ccc2c(-c3ccccc3)cc(SCC(=O)N(C)C3CCS(=O)(=O)C3)nc2c1 (stereo unspecified)
Second: CN(C(=O)COC(=O)c1cc(-c2ccco2)nc2ccccc12)C1CCS(=O)(=O)C1 (stereo unspecified)
The activation of the first is lower: -0.41% for the first, 2.3% for the second.

Going from CCOC(=O)C1=C(C)OC(N)=C(C#N)C1c1cncc(-c2ccc(F)cc2)c1 (stereo unspecified) to CC(=O)c1cnn(-c2cc(Oc3ccc(F)cc3)ncn2)c1C, the activation rises from -7.72% to 0.64%.

Going from CN1CCN(S(=O)(=O)c2ccc(Nc3ccc(F)cc3)nc2)CC1 to O=C(NNS(=O)(=O)c1ccc(F)cc1)c1cnccn1, the activation falls from 11.7% to -12.5%.

First: CCOC(=O)C1CCCN(C(=O)c2ccc(N(C)C)cc2)CC1 (stereo unspecified)
Second: CCOC(=O)C1CCCN(C(=O)c2ccc(C)c(F)c2)CC1 (stereo unspecified)
The activation of the first is lower: -2.3% for the first, 0.17% for the second.

Going from C=CCOC(=O)c1ccccc1C(=O)OCC=C to Cc1ccc(NC(=O)CSc2nnc(CNC(=O)c3ccccc3F)o2)cc1, the activation rises from 0.16% to 0.28%.

First: O=C(COC(=O)/C=C/c1ccc(OC(F)F)cc1)NC1CCCCC1
Second: Cc1ccc(S(=O)(=O)N(C)C)cc1NC(=O)COC(=O)/C=C/c1cccs1
The activation of the first is lower: -3.38% for the first, 1.46% for the second.

First: CCN(CCn1cccn1)C(=O)CC1C(=O)NCCN1Cc1cccc(OC)c1OC (stereo unspecified)
Second: CCN(Cc1ccccc1)C(=O)Cc1ccc(OC)c(S(=O)(=O)N2CCOCC2)c1
The activation of the first is lower: -1.21% for the first, 0.97% for the second.

Compared with CCCC(CNC(=O)COC(=O)C1=NNC(=O)CC1)c1ccc(Cl)cc1Cl (stereo unspecified), CCOC(=O)c1ccc2c(c1)nc(SCC(=O)NC(C)C)n2CC is lower in activation: 8.77% for the first, 0.07% for the second.

Compared with O=C(c1ccc(Br)o1)N1CCN(CCOc2ccccc2)CC1, O=C(c1ccco1)N1CCN(CCOc2ccccc2)CC1 is lower in activation: 4.96% for the first, 2.94% for the second.

First: CCC1=[N+]([O-])C(C)(/C(C)=N\O)N(O)C1(C)C (stereo unspecified)
Second: CCc1ccc(NC(=O)C(=O)N/N=C(\C)CC(=O)NCCOC)cc1
The activation of the first is higher: 3.88% for the first, 3.15% for the second.

First: CC(C)Cn1cc(-c2cncc3nccn23)cn1
Second: Cc1cc(C)n(-c2ccc3nncn3n2)n1
The activation of the first is lower: -3.57% for the first, 0.99% for the second.

First: CC(C)(C)n1nc(Cc2cccc3ccccc23)c(C#N)c1N
Second: CCN(CC)S(=O)(=O)c1cc([N+](=O)[O-])ccc1N=Nc1c(O)n(C)c2ccccc12
The activation of the first is lower: -3.53% for the first, -2.02% for the second.

Going from COc1ccc(-c2c(C#Cc3ccccc3)c3ccccc3n2C)cc1 to COc1ccc(NC(=O)CNC(=O)Cn2ccc3ccccc3c2=O)c(OC)c1, the activation falls from 0.62% to 0.07%.

Going from CCN(C[C@H]1N[C@@](CC)(C(=O)OC)[C@H]2C(=O)N(C)C(=O)[C@@H]12)C(=O)Nc1ccc(F)cc1 to CCOc1ccc(NC(=O)CN(C)C(=O)CCSc2ccc(F)cc2)cc1OCC, the activation falls from -0.26% to -1.87%.

First: O=C(NCc1ccccc1)C1c2ccccc2OCC(=O)N1C1CC1 (stereo unspecified)
Second: CCN(Cc1ccccc1)S(=O)(=O)c1cc2c3c(c1)CCN3C(=O)CC2
The activation of the first is higher: 6.75% for the first, 3.77% for the second.

Compared with Cc1ccc(NC(=O)CSc2nnc(CNC(=O)c3ccccc3F)o2)cc1Cl, COc1ccc(NC(=O)CSc2nnc(-c3ccccc3F)n2C2CC2)cc1S(N)(=O)=O is higher in activation: -1.76% for the first, 4.72% for the second.

First: COCCNC(=O)C1CCCN(Cc2ccccc2Cl)CC1 (stereo unspecified)
Second: CCOC(=O)CC1(NC(=O)c2cc(COc3cncc(Cl)c3)on2)CCCCC1
The activation of the first is higher: 0.83% for the first, -12.1% for the second.

Going from COc1ccc(CN(C(=O)c2cccs2)c2nccs2)cc1OC to Cc1ccc(S(=O)(=O)N(C)C)cc1NC(=O)/C=C/c1cccs1, the activation rises from -13.5% to -1.18%.

First: C[C@H]1CC[C@]2(O[C@@H](CCO)C[C@@H](O)[C@@H]2O)O1
Second: C[C@@H]1CC[C@]2(O[C@@H](CCO)C[C@H](O)[C@H]2O)O1
The activation of the first is higher: 5.16% for the first, 3.31% for the second.

Going from Cc1ccc(NC(=O)N2CCSc3ccccc32)cc1 to Cc1cccc(-n2nc3c(c2NC(=O)c2cc4ccccc4o2)CS(=O)(=O)C3)c1, the activation rises from -6.2% to 0.74%.

First: CCN(C(=O)CSc1nnc(-c2ccncc2)o1)c1ccccc1
Second: Cc1ccc(-c2nnc(CN3CCN(C)CC3)o2)cc1
The activation of the first is lower: -1.49% for the first, 5.27% for the second.

First: COCCNc1nc(N)c([N+](=O)[O-])c(NCCO)n1
Second: CCCCc1ccc(NC(=O)NCc2cccnc2)cc1
The activation of the first is lower: -6.19% for the first, 2.66% for the second.

Compared with COC(=O)c1sc(SC)c(S(=O)(=O)C(C)C)c1N/N=C(\C#N)S(=O)(=O)c1ccccn1, CN(C)CCCN1C(=O)CSC1c1ccc([N+](=O)[O-])cc1 (stereo unspecified) is higher in activation: 3.1% for the first, 8.84% for the second.

First: CCc1nc2ccc(C(=O)N3CCC(O)(Cc4ccccc4)CC3)cn2c1N(C)C(=O)Cc1ccccc1
Second: O=C(O)c1ccc(COCC(F)(F)F)cc1
The activation of the first is higher: 1.27% for the first, -0.76% for the second.

Going from FC(F)(F)c1ccnc(Oc2ccc(C3=NCCS3)cc2)c1 to CCCCCCN1CCN(C2CN(Cc3cn(CCCCCC)nn3)S(=O)(=O)C2)CC1 (stereo unspecified), the activation rises from -0.95% to 0.04%.

For Cc1c(-c2cccc(Cl)c2)nc2ccccc2c1C(=O)OCC(=O)N(C)C1CCS(=O)(=O)C1 (stereo unspecified), the activation was 20.2% (active).
With C=CCN1C(=O)c2ccc(C(=O)N3CCC(C(=O)OCC)CC3)cc2C1=O the activation was 44.4% (active).
With COC(c1ccccc1)c1nnc(CCC(=O)N2CCN(CCOc3ccccc3)CC2)o1 (stereo unspecified) the activation was 20% (active).
For CN(C)Cc1c(C#N)c2ccccc2n1C, the activation was 18.2% (active).
With O=C(NCc1nnc(SCC(=O)N2CCCc3ccccc32)o1)c1ccccc1F the activation was 22.5% (active).
For OCC[C@H]1C[C@H](O)[C@@H](O)[C@]2(CCCCO2)O1, the activation was 19.8% (active).
CCCCSc1nnc(-c2ccc(C)cc2)o1 was tested, and the activation was 19.1% (active).
Cc1cc(C)n(-c2cc(Oc3ccccc3)ncn2)n1 was tested, and the activation was 34.2% (active).
CCCCCCCCCCCCN1C(=O)CSC1c1cccnc1 (stereo unspecified) was tested, and the activation was 22.7% (active).
In the case of Cc1cc(C)c2nc(N(CCN(C)C)C(=O)/C=C/c3cccs3)sc2c1, the activation is reported as 18.8% (active).
With CCOC1CS(=O)(=O)CC1OCC (stereo unspecified) the activation was 27.7% (active).

Source: PubChem BioAssay AID624038 (The Scripps Research Institute Molecular Screening Center, 2012)
